Source: PubChem BioAssay
Arrestin-AP2 inh: inhibitors of beta-arrestin/AP2 binding, primary screen, biochemical, GPCR trafficking, flow cytometry; beta-arrestin 1 C-terminal peptide binding to AP2 beta2-adaptin appendage (human); FITC-arrestin peptide / GST-AP2 beads; AP2 beta2 appendage carries R879A mutation; inhibition, % at 10 µM; actives 0.31% (n = 340,000); AID 504490, 2011;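 active = inhibition above a set limit, near 3 SD of compounds lacking own fluorescence, cut at about 54% in these data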
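Measured by: flow cytometry, FL1 (488/535 nm); Material: AP2 appendage R879A on GSH beads; Evaluation: percent response; Timing: pre-incubation 12 min, peptide binding 1 h, room temperature; Also added: 50 nM FITC-arrestin peptide; Medium: PBS with 0.05% Tween 20 and 0.1% BSA.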
SENP1 inh: human SENP1 catalytic domain inhibitors, primary screen, biochemical, FRET, uHTS. actives 0.21% (n = 360,000). Sentrin-specific protease 1 (Homo sapiens), Q9P0U3. AID 624204, 2012. recombinant SENP1 catalytic domain, CyPet-SUMO1-YPet FRET cleavage. inhibition, % at 10 µM;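 active = inhibition at least 30% at 10 µM, raw YFP signal under a set limit, fluorescence ratio 0.5 to 1.5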
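Material: hSENP1 catalytic domain, recombinant; medium: Tris pH 8 with BME, BSA, NP40 and catalase; compound: single concentration of 10 µM compound, 0.5% DMSO final; technique: FRET read of cyan and yellow fluorescence; timing: 50 min enzyme reaction, room temperature, light-protected; reagent: SFCypet-SUMO1-SFYpet substrate at 25 nM; control set: no-enzyme low, enzyme-DMSO high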
iPSC survival up: enhancers of single-cell hiPSC survival, primary screen, ATPlite luminescence; 100% = ROCK inhibitor wells, 0% = DMSO; survival enhancement, % at 20 µM; actives 0.044% (n = 360,000); AID 602274, 2012; in the data active = survival enhancement above about 18%;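 note: cells exposed to compounds for 16 hours before the ATP read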
FAS-TE inh: FAS thioesterase domain inhibitors, primary screen, biochemical, fluorescence intensity, uHTS; actives 0.67% (n = 360,000); Fatty acid synthase (Homo sapiens), P49327; recombinant FAS-TE, OMFH fluorogenic substrate, fluorescence endpoint; AID 602261, 2012; inhibition, % at 15 µM;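 active = compounds whose normalised, plate-corrected inhibition of enzyme fluorescence in the single-dose primary screen is 50% or more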
H9c2 protect: cardioprotection against H2O2-induced cell death, primary screen, uHTS, H9c2 cells, ATPLite luminescence. H9c2 cardiomyocytes, H2O2 injury protection, 2 h. protection from H2O2 cell death, % at 20 µM. actives 0.63% (n = 360,000). AID 588492, 2011;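 active = compounds giving at least 50% protection of heart cells from peroxide-induced death in the single-dose screen, raw or plate-pattern-corrected value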
NR3A LBD binder: binders of NR3A ligand-binding domain, primary screen, biophysical, differential scanning fluorimetry, uHTS; NR3A LBD differential scanning fluorimetry, Tm shift; 0% = protein alone, 100% = glycine-bound protein; Tm shift relative to glycine control, % at 25 µM; Glutamate receptor ionotropic, NMDA 3A (GRIN3A) ligand-binding domain; actives 2.5% (n = 340,000);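 active = melting temperature shift of at least 10% of the positive control shift, at one fixed dose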
A number is an active result; . = inactive; / = no result given. Sampled rows, rich in hits. Any-hit rate of the full collection: about 4%.

SMILES	Arrestin-AP2 inh	SENP1 inh	iPSC survival up	FAS-TE inh	H9c2 protect	NR3A LBD binder
CC1CC(=O)c2c(cc3c(-c4c(O)cc(O)c5c(O)c6c(cc45)OC(C)CC6=O)c(O)cc(O)c3c2O)O1 (stereo not drawn)	.	70	.	.	.	24
CC1Cc2ccccc2C(=O)N1 (stereo not drawn)	.	.	.	.	97	.
CCCCNC(=O)C(NC(=O)c1cnccn1)C(=O)c1ccccc1 (stereo not drawn)	/	.	/	/	/	/
COc1ccc(C2CC(c3ccc(Br)cc3)=NN2C(=S)Nc2ccccc2)cc1 (stereo not drawn)	.	.	.	.	.	11
CC(C)C(=O)N1CCN(c2ccc(NC(=O)COc3ccccc3[N+](=O)[O-])cc2)CC1	.	.	.	.	72	.
O=C(Nc1cccc(S(=O)(=O)N2CCCCC2)c1)c1ccccc1NS(=O)(=O)c1ccc(F)cc1	.	.	.	.	.	18
O=C(CN(c1cccc(Cl)c1)S(=O)(=O)c1ccc(Cl)cc1)N1CCc2ccccc2C1	.	.	.	.	.	11
c1ccc(COc2ncnc3c2ncn3CCCNCC(c2ccccc2)c2ccccc2)cc1	/	.	.	.	.	/
CC(=O)Nc1cccc(NC(=O)CSc2ncc(C(=O)Nc3ccc(F)cc3)c(=O)n2C)c1	.	.	.	.	.	18.1
CCC(=O)N1CCC1(C)C(=O)NCc1ccc(SC)cc1 (stereo not drawn)	/	.	.	.	.	/
CCOC(=O)c1cnc2ccc(OCC)cc2c1NCc1ccccc1	.	.	.	.	.	15
O=C(NCCCN1CCCC1=O)c1ccc(S(=O)(=O)Nc2cccc(C(F)(F)F)c2)cc1	.	.	.	.	.	.
O=C(O)c1cc(NN=Nc2cccc(S(=O)(=O)O)c2)cc([N+](=O)[O-])c1	.	.	.	.	.	10.0
O=c1[nH]nc(-c2cccs2)c2ccccc12	.	.	.	.	69.5	.
O=C(Nc1ccc(Cl)cc1)Nc1cc([N+](=O)[O-])ccc1F	.	.	.	.	.	.
COc1ccccc1-c1cc(C(F)(F)F)n2ncc(S(=O)(=O)c3ccccc3)c2n1	.	.	.	.	.	24
C[C@@H]1ON(C)[C@H]2C[C@H]3c4[nH]c5ccc(-c6ccc7c(c6)OCO7)cc5c4CCN3C[C@@H]12	/	.	.	.	62	/
COc1ccc(C(=O)COC(=O)c2cc(=O)c3ccccc3o2)c(OC)c1	/	.	.	.	.	/
C[C@@H]1CN([C@H](C)CO)C(=O)c2cc(NC(=O)Nc3cccc4ccccc34)ccc2O[C@H]1CN(C)Cc1ccc(C(F)(F)F)cc1	.	.	.	.	.	22.8
COc1cccc(-c2cnc3c(NC(C)=O)cc(-c4cc(OC)c(OC)c(OC)c4)cn23)c1	/	.	.	.	57.2	/
COc1cccc(NC(=O)Nc2cc(C)on2)c1	.	.	.	.	.	.
CCc1nc2c(OCC(=O)C(C)(C)C)cccn2c1N(C)C(=O)c1ccc(C)cc1	/	.	.	.	.	/
CCCCCCc1cc2cc(S(=O)(=O)c3ccc(F)c(Cl)c3)c(=O)oc2cc1O	.	.	.	.	.	33
CC(C)CNc1ncnc2c1ncn2[C@H]1CN(Cc2ccc3c(c2)OCO3)C[C@@H](CO)O1	/	.	.	.	.	/
NC(=O)c1cc2ccccc2o/c1=N\NC(=O)c1ccccc1O	.	.	.	.	.	.
SMILES	Arrestin-AP2 inh	SENP1 inh	iPSC survival up	FAS-TE inh	H9c2 protect	NR3A LBD binder
COc1cccc(Oc2coc3cc(OC(=O)N4CCOCC4)ccc3c2=O)c1	.	.	.	.	.	10
O=C(c1cc2nc(-c3ccccc3)cc(-c3ccccc3)n2n1)N1CCN(C(=O)c2ccco2)CC1	.	.	.	.	104	.
CN(C)S(=O)(=O)c1ccc(NC(=O)c2cc3ccccc3o2)cc1	.	.	.	.	.	30.7
COc1ccccc1OCC(=O)Nc1ccc2c(c1)C(=O)N(CC1CCCO1)C2=O (stereo not drawn)	.	.	.	.	.	.
COC(CNC(=O)c1ccc2nc(-c3cccs3)c(-c3cccs3)nc2c1)OC	.	.	.	.	.	16
COc1ccc2c(c1OC)c(=O)n1c3ccc(OC(C)C(=O)NCCN4CCOCC4)cc3c3ccnc2c31 (stereo not drawn)	.	.	.	.	53	.
CN[C@H](C)C(=O)NC[C@H]1O[C@@H](n2cc(C)c(=O)[nH]c2=O)C[C@@H]1O	/	.	.	.	.	/
O=C(CNC(=O)c1ccc2c(c1)OCCO2)N/N=C/c1ccc(O)cc1O	.	.	.	.	72	.
COc1ccc(-c2cc(C(=O)N(C)Cc3cccc(OC)c3OC)c3ccccc3n2)cc1OC	.	.	.	.	.	.
COc1cc(C(=O)O/N=C(\N)c2cccc([N+](=O)[O-])c2)cc(OC)c1OC	.	.	.	.	.	13.9
COc1ccc(-n2ncc3c(NC(C)C)ncnc32)cc1	.	.	.	.	.	.
Cc1cc(NS(=O)(=O)c2ccc(NC(=O)/C=C/c3cccc(Cl)c3)cc2)no1	.	.	.	.	.	16
COc1ccc(CCN2C(=O)C=CC2=O)cc1OC	.	.	.	.	.	20
COc1ccc(-c2cc(-c3cc(OC)ccc3O)[nH]n2)cc1	.	.	.	.	.	.
O=C(NC(Cc1ccccc1)C(=O)N1CCN(c2ccccc2O)CC1)c1ccccc1 (stereo not drawn)	.	.	.	.	.	/
CCCNC(=O)Cn1c2ccccc2c2nc(=O)cc(C)n21	.	.	.	.	.	.
Cc1cc(O)ccc1-c1cccc2nccn12	/	.	.	.	.	/
COc1cc(C(=O)NC(=S)Nc2ccc([N+](=O)[O-])cc2C)cc(OC)c1OC	.	.	.	.	.	.
O=Cc1sc(Nc2ccccc2)nc1Cl	.	.	.	.	.	.
COc1ccccc1OCCn1nc2ccccc2c1OC	/	.	/	/	/	/
CCc1ccc2nc(NC(=O)CN3C(=O)NC4(CCCC4)C3=O)sc2c1	.	.	.	.	.	11
